Jurkat viability: reduces viability or proliferation of Jurkat cells | Jurkat E6.1 viability, ATP luminescence, 48 h | inhibition, % at 4 µM | 56,000 tested, 1.2% active | AID 463;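 active = inhibition above the mean inhibition of all tested compounds plus 3 SD, cut at about 28% in these data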
S1P3 ag: activates the human S1P3 receptor; S1P3 NFAT-BLA reporter cells, agonism, FRET ratio; relative to 1 µM S1P, basal subtracted; activation, % at 4.5 µM; 60,000 tested, 0.1% active;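 active = activation above the screen-wide mean plus 3 SD, cut at about 4.5% in these data, passing the limit was not always enough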
Target sequence (Q99500 whole entry, looked up): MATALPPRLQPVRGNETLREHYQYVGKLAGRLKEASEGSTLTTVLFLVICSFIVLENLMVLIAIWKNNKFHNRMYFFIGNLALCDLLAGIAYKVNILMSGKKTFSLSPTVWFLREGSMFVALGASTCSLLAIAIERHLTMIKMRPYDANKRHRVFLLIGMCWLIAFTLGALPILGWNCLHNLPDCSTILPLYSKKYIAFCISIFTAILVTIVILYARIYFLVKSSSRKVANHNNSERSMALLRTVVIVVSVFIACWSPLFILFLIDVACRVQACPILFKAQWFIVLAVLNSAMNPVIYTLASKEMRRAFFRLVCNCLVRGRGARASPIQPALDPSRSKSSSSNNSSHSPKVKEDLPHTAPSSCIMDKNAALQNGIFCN
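Assay system: stable CHO line with human S1P3, Gα16, NFAT-BLA reporter; Detection: FRET β-lactamase substrate fluorescence, excitation 405 nm, 460/535 nm emission ratio, background-subtracted; Read-out: percent activation versus median 1 µM S1P response, basal-subtracted, per plate; Incubation: cells plated overnight, compound 4 h 37 °C, substrate 2 h RT.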
JNK3 blocker: JNK3 (human) kinase inhibition; P53779; purified JNK3 kinase activity, HTS; inhibition, % at 8 µM; 60,000 tested, 0.61% active; AID 746; in the data active = inhibition above about 17%;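 note: 0% = DMSO and 100% = reference inhibitor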
S1P1 ag-PAM: S1P1 (human) agonism or agonism potentiation; S1P1 CRE-bla cells, forskolin, beta-lactamase FRET, potentiator mode; S1P1 agonist co-added at EC20, 2 nM; 100% = saturating reference agonist, 0% = basal; activation, % at 9.5 µM; 56,000 tested, 0.57% active; AID 449;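 active = activation above a cutoff set at the mean activation of all tested compounds plus 3 SD, cut at about 54% in these data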;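 note: forskolin at 4 µM as EC80 and the EC20 agonist is SEW2871; 100% = SEW2871 at its EC100 plus forskolin at EC80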
M1 antagonist: M1 muscarinic receptor (rat) antagonism. P08482. CHO-M1 cells, Fluo-4 calcium, ACh EC80 antagonist mode; active compounds read low. B-score at 10 µM. 64,000 tested, 3.4% active. AID 628;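 active = calcium fluorescence response, raw or row-and-column corrected B-score, differing from the plate sample mean either way at a set confidence level, mostly lower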
M1 agonist: agonists of M1 muscarinic receptor | CHO-M1 cells, Fluo-4 calcium fluorescence, agonist mode; active compounds read high | 64,000 tested, 3% active | B-score at 10 µM;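 active = fluorescence rise, raw or as B-score row- and column-corrected plate score, outside the 99.7% band of its plate's samples, either direction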
* marks the source's active call; other numbers are inactive results; . = no result given. In the library only some 7.4% were active in any assay of this set; here they are far more common.

SMILES	Jurkat viability	S1P3 ag	JNK3 blocker	S1P1 ag-PAM	M1 antagonist	M1 agonist
COC(=O)c1ccc(-c2nc(O)c3cnccn23)cc1	-2	1	-3	9	0.67	0.63
COc1cc(C(=O)Nc2ccc(S(=O)(=O)Nc3cc(C)on3)cc2)cc(OC)c1OC	3	-1	-5	-9	0.2	-0.0099
Nc1nonc1-c1nc2ccccc2n1Cc1ccccc1	89*	-1	1	.	0.78	0.1
CCc1nnc(NC(=O)c2ccc(S(=O)(=O)N(CC(C)C)CC(C)C)cc2)o1	94*	0	3	18	0.61	1.1
C=CCn1cnc2c(c1=O)c1nc3ccccc3nc1n2/N=C/c1ccccn1	-1	0	2	-4	-4.1*	8.1*
Cc1ccc(S(=O)(=O)c2cc3c(=O)n4ccccc4nc3n(CC3CCCO3)c2=N)cc1 (stereo not drawn)	2	0	1	4	-1.5	-0.017
CC(=O)Oc1c(S(=O)(=O)c2ccc(C)cc2)c(C)nn1-c1ccccc1	2	0	5	14	0.77	0.62
Cc1ccc(-n2nnnc2SCC(=O)c2cc(C)n(-c3cc(C)on3)c2C)cc1	7	-1	0	38	0.82*	0.97
Nc1nnc(SCc2ccccc2F)n1-c1ccccc1	-6	-2	1	2	0.56	-0.83
N=c1c(C(=O)NCc2ccccc2)cc2c(=O)n3ccccc3nc2n1Cc1ccco1	.	-1	0	-30	-1.7	2.8
Cc1cn(S(=O)(=O)c2ccc(Br)c3ccccc23)cn1	1	-2	40*	4	-0.24	-0.72
O=C(Nc1ccc(N2CCCC2)cc1)c1cccc(F)c1	69*	-2	-28	13	-0.16	0.74
COCCOC(=O)c1[nH]c2c(c1C)C(=O)CC(c1ccco1)C2 (stereo not drawn)	92*	-1	4	-4	-0.026	-1.4
O=C(c1ccco1)N1CCN(C(=O)N2c3ccccc3Sc3ccccc32)CC1	98*	-2	-8	15	-0.46	1.4
COc1cc(CC(=O)Nc2nccs2)cc(OC)c1OC	-2	0	23*	30	-0.073	-1.4
Cc1cccc(NC(=O)Cn2c(C)c(C#N)c3ccccc32)c1C	10	-1	1	16	0.17	-0.41
CCc1cc(-c2[nH]ncc2-c2ccc3c(c2)OCO3)c(O)cc1O	12	-1	4	69*	-0.0031	3.2
CCN(CC)C(=O)C1CCCN(C/C(C)=C/c2ccccc2)C1 (stereo not drawn)	1	-2	3	-2	0.04	0.62
O=C1CSC(c2ccccc2F)N1c1cc(Cl)ccc1O (stereo not drawn)	-3	0	7	8	.	.
COc1ccc(CC(=O)Nc2c3c(nn2-c2cccc(C)c2C)CS(=O)C3)cc1OC (stereo not drawn)	-19	-1	-4	14	0.33	-0.52
C=CCn1cnc2c(c1=O)c1nc3ccccc3nc1n2/N=C/c1cccc(OC)c1OC	0	0	1	-22	-1.4	4.8*
Cc1cc(C)n(-c2nnc3n2N=C(c2c[nH]c4ccccc24)CS3)n1	57*	0	6	2	0	0.73
CCOc1cc(C(=O)Nc2ccc(S(=O)(=O)Nc3cc(C)on3)cc2)cc(OCC)c1OCC	-4	1	-2	-30	1.4	-3.5*
S=C(c1ccc(-c2ccc(Cl)c(Cl)c2)o1)N1CCOCC1	7	-2	-2	-11	-0.68	-1.2
CC1CC(C)CN(Cc2nc(N)nc(Nc3ccc4ccccc4c3)n2)C1 (stereo not drawn)	21	-1	-9	.	-0.42	0.77
SMILES	Jurkat viability	S1P3 ag	JNK3 blocker	S1P1 ag-PAM	M1 antagonist	M1 agonist
CC(C)c1ccc(OCc2nc(-c3ccccn3)no2)c(Br)c1	9	-2	-2	86*	-0.077	-0.59
COc1ccc(C(=O)c2ccc(N(C)C)cc2)c(OC)c1	81*	-1	1	11	.	.
Cc1cccc(NC(=O)c2cc(NC(=O)C3CCCCC3C(=O)O)ccc2Cl)n1 (stereo not drawn)	-8	0	7	.	0.43	0.51
CN(Cc1cc2ccccc2[nH]c1=O)S(C)(=O)=O	-2	-1	3	-2	.	.
Brc1ccc2ncnc(Nc3ccc(N4CCOCC4)cc3)c2c1	12	-1	-7	61*	-0.57	-0.026
CCOC(=O)NC(=O)CN1C(=O)NC(C)(c2ccccc2)C1=O (stereo not drawn)	7	-1	2	-5	2.1*	-0.073
COc1ccccc1NC(=O)c1cc2n(n1)C(C(F)(F)F)CC(c1ccc3c(c1)OCO3)N2 (stereo not drawn)	0	-1	5	25	0.8*	-0.28
CNC(=O)C1CC(=O)N(c2ccc(C)cc2)C1 (stereo not drawn)	-2	-2	4	-8	0.54	0.19
CC(=O)N(Cc1ccco1)C1(C(=O)NC2CCCCC2)CCCCC1	.	.	.	.	2.1*	0
Cc1c2c(n3c(nc4ccccc43)c1C#N)N(Cc1ccccn1)CC2	0	-1	-1	-4	-0.2	-0.031
CCOc1ccc2nc(NC(NC(=O)CC)(C(=O)OC)C(F)(F)F)sc2c1 (stereo not drawn)	.	-3	4	7	0.0071	0.18
CCOC(=O)c1cc2ccc(OC(=O)c3ccco3)cc2oc1=O	0	28*	0	-291	0.079	-0.075
COc1ccc(CCNc2nnc(Sc3nnnn3-c3ccccc3)s2)cc1OC	99*	-2	-1	5	-0.0014	-0.069
O=C(CCS(=O)(=O)c1ccc(Cl)cc1)N1CCN(S(=O)(=O)c2cccs2)CC1	9	0	3	0	-0.77	-0.16
Cc1cc(Oc2ccccc2)nc(OCC#N)n1	2	0	-8	-5	0.4	0.097
O=C(O)C1CSC(CCc2ccccc2)N1 (stereo not drawn)	.	-3	-7	-13	0.82	1.6
CCN(CC)S(=O)(=O)c1cccc(-c2nnc(SCC(=O)c3cc(C)n(C4CC4)c3C)o2)c1	7	1	-4	8	-0.61	3.2*
O=C(NCC1CCCO1)C1c2ccccc2C(=O)N1C1CCCCCC1 (stereo not drawn)	-2	-1	2	1	0.21	9.2*
CCN1CCCC1CNC(=O)C1CCN(Cc2nc(-c3cccc(Br)c3)oc2C)CC1 (stereo not drawn)	7	0	-2	17	-0.25	-0.96
C=CCSC1=C(C#N)C(c2cccc(OC)c2)CC(=O)N1 (stereo not drawn)	2	-1	1	-4	-0.77	0.016
CC(=O)c1ccc(NS(=O)(=O)c2cccc(C)c2)cc1	.	.	.	.	-0.096	0.95
CCOC(=O)CS(=O)(=O)c1nc(-c2ccc(F)cc2)cc(C(F)(F)F)n1	34*	-2	-1	-34	0.051	4.4*
O=S(=O)(NCCc1ccccn1)c1ccc(F)c(F)c1	-2	-1	-5	10	1.1	1
COc1nc(Nc2nc3ccccc3c(=O)[nH]2)nc2ccc(C)cc12	-6	-4	2	-91	-2.1*	1.5

Compound activity (PubChem)
